Results taken from ChEMBL document CHEMBL1126750, “Nonpeptide angiotensin II receptor antagonists. Synthesis and biological activity of benzimidazolecarboxylic acids” (J Med Chem, 1993).

Tests used:
[1] = target: T1, Angiotensin II receptor (Rattus norvegicus) (UniProt P29089+P25095+P35351); assay: Percent inhibition of the Angiotensin-II (0.1ug/kg, iv) induced pressor response after 3 hours of administration (1 mg/kg po) in rats; assay type: functional, organism-based
Method in brief: (§1)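 Conscious male Sprague-Dawley rats dosed orally with test compound; pressor response to AII challenge (0.1 µg/kg iv) measured at 3 and 7 h after dosing and expressed as percent inhibition. Duplicate experiments, with n = 3 for some compounds; variation in % inhibition under 30%.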

[2] = target: T1, Angiotensin II receptor (Rattus norvegicus); assay: (§2) Percent inhibition of the Angiotensin-II (0.1micro g/kg, iv) induced pressor response after 7 hours of administration (3 mg/kg po) in rats; assay type: functional, organism-based; method in brief: as §1
[3] = target: T1, Angiotensin II receptor (Rattus norvegicus); assay: Percent inhibition of the Angiotensin-II (0.1ug/kg, iv) induced pressor response after 3 hours of administration (3 mg/kg po) in rats; assay type: functional, organism-based; method in brief: as §1
[4] = target: T1, Angiotensin II receptor (Rattus norvegicus); assay: Percent inhibition of the Angiotensin-II (0.1ug/kg, iv) induced pressor response after 7 hours of administration (1 mg/kg po) in rats; assay type: functional, organism-based; method in brief: as §1
[5] = target: T2, Type-1 angiotensin II receptor (Bos taurus, UniProt P25104); assay: Inhibition of specific binding of [125 I ] Angiotensin-II (0.2 nM) to bovine adrenal cortex; assay type: tissue-based
T2 sequence (P25104 whole entry): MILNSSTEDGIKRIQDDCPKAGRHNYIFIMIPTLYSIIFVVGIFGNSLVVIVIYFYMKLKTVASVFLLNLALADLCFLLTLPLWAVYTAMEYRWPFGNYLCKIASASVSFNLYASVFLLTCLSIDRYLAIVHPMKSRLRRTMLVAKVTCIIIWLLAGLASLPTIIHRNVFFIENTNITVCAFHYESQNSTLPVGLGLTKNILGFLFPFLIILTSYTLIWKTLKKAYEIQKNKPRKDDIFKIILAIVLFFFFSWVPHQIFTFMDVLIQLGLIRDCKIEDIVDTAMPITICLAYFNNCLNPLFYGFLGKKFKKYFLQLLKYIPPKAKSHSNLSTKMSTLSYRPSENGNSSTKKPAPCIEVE

Rattus norvegicus [6] = assay: Percent inhibition of the Angiotensin-II (0.1ug/kg, iv) induced pressor response after 3 hours of administration (10 mg/kg po) in rats; assay type: functional; method in brief: as §1
Rattus norvegicus [7] = assay: Percent inhibition of the Angiotensin-II (0.1micro g/kg, iv) induced pressor response after 7 hours of administration (10 mg/kg po) in rats; assay type: functional; method in brief: as §1
Oryctolagus cuniculus = organism: Oryctolagus cuniculus; assay: Concentration required for inhibition of Angiotensin-II induced rabbit aorta strips contraction; assay type: functional
Method in brief: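 Isolated rabbit aortic strips contracted with AII (10 nM); test compound inhibition measured from concentration-inhibition curves, n = 6-8; IC50 is the concentration halving the AII-induced contraction.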

Rattus norvegicus [8] = assay: as §2; assay type: functional; method in brief: as §1
Rattus norvegicus [9] = assay: Percent inhibition of the Angiotensin-II (0.1ug/kg, iv) induced pressor response after 7 hours of administration (3 mg/kg po) in rats; assay type: functional; method in brief: as §1

Structure (SMILES)	inhibition [1] [%]	inhibition [4] [%]	IC50 [5] [µM]	other results
CCCc1nc2cccc(C(=O)O)c2n1Cc1ccc(-c2ccccc2-c2nn[nH]n2)cc1	83	69	0.17	inhibition [2]: 91%; inhibition [3]: 90%
C=CCOc1nc2cccc(C(=O)OC)c2n1Cc1ccc(-c2ccccc2-c2nnn[nH]2)cc1			0.85	
CCCSc1nc2cccc(C(=O)O)c2n1Cc1ccc(-c2ccccc2-c2nn[nH]n2)cc1	100	100		inhibition [2]: 76%; inhibition [3]: 88%
CSc1nc2cccc(C(=O)O)c2n1Cc1ccc(-c2ccccc2-c2nnn[nH]2)cc1			0.12	
CCOc1nc2cc(C(=O)O)ccc2n1Cc1ccc(-c2ccccc2-c2nn[nH]n2)cc1			13	Inhibition (Rattus norvegicus [6]): 4%; Inhibition (Rattus norvegicus [7]): 4%; IC50 (Oryctolagus cuniculus): 0.191 µM
COc1nc2cccc(C(=O)O)c2n1Cc1ccc(-c2ccccc2-c2nnn[nH]2)cc1			0.032	
CSCc1nc2cccc(C(=O)O)c2n1Cc1ccc(-c2ccccc2-c2nn[nH]n2)cc1	85	44	0.15	
CCCNc1nc2cccc(C(=O)O)c2n1Cc1ccc(-c2ccccc2-c2nnn[nH]2)cc1			0.039	
CCC(C)c1nc2cccc(C(=O)O)c2n1Cc1ccc(-c2ccccc2-c2nnn[nH]2)cc1 (centres undefined)			3.9	
CCOc1nc2cccc(C(=O)OC)c2n1Cc1ccc(-c2ccccc2-c2nn[nH]n2)cc1	100	90		inhibition [2]: 100%; inhibition [3]: 100%
Cc1nc2cccc(C(=O)O)c2n1Cc1ccc(-c2ccccc2-c2nn[nH]n2)cc1				Inhibition (Rattus norvegicus [8]): 51%; inhibition [3]: 50%
CCCOc1nc2cccc(C(=O)OCC)c2n1Cc1ccc(-c2ccccc2-c2nn[nH]n2)cc1				Inhibition (Rattus norvegicus [9]): 93%; inhibition [3]: 66%
CCCCCc1nc2cccc(C(=O)O)c2n1Cc1ccc(-c2ccccc2-c2nnn[nH]2)cc1			0.56	
COCc1nc2cccc(C(=O)O)c2n1Cc1ccc(-c2ccccc2-c2nn[nH]n2)cc1	47	33	0.25	
O=C(O)c1cccc2nc(OCC(F)(F)F)n(Cc3ccc(-c4ccccc4-c4nn[nH]n4)cc3)c12	28	7	0.58	
COC(=O)c1cccc2nc(OC)n(Cc3ccc(-c4ccccc4-c4nnn[nH]4)cc3)c12			0.49	
CCCCc1nc(Cl)c(CO)n1Cc1ccc(-c2ccccc2-c2nn[nH]n2)cc1 [LOSARTAN POTASSIUM]			0.15	
CCCNc1nc2cccc(C(=O)O)c2n1Cc1ccc(-c2ccccc2-c2nn[nH]n2)cc1	46	66		inhibition [2]: 72%; inhibition [3]: 73%
CCCCOc1nc2cccc(C(=O)OC)c2n1Cc1ccc(-c2ccccc2-c2nnn[nH]2)cc1			> 1	
O=C(O)c1cccc2nc(C3CC3)n(Cc3ccc(-c4ccccc4-c4nn[nH]n4)cc3)c12	80	88	0.084	inhibition [2]: 96%; inhibition [3]: 92%

Structure (SMILES)	inhibition [1] [%]	inhibition [4] [%]	IC50 [5] [µM]	other results
CCN(C)c1nc2cccc(C(=O)O)c2n1Cc1ccc(-c2ccccc2-c2nnn[nH]2)cc1			> 1	
COC(=O)c1cccc2nc(OC)n(Cc3ccc(-c4ccccc4-c4nn[nH]n4)cc3)c12	94	89		
COC(=O)c1cccc2nc(OCC(F)(F)F)n(Cc3ccc(-c4ccccc4-c4nnn[nH]4)cc3)c12			> 1	
C=CCOc1nc2cccc(C(=O)OC)c2n1Cc1ccc(-c2ccccc2-c2nn[nH]n2)cc1	14	12		
CC(C)Cc1nc2cccc(C(=O)O)c2n1Cc1ccc(-c2ccccc2-c2nn[nH]n2)cc1	-9	13		inhibition [2]: 29%; inhibition [3]: 29%
COCCc1nc2cccc(C(=O)O)c2n1Cc1ccc(-c2ccccc2-c2nn[nH]n2)cc1	13	3	0.58	
CCSc1nc2cccc(C(=O)OC)c2n1Cc1ccc(-c2ccccc2-c2nn[nH]n2)cc1			0.44	
CSc1nc2cccc(C(=O)O)c2n1Cc1ccc(-c2ccccc2-c2nn[nH]n2)cc1	100	81		inhibition [2]: 95%; inhibition [3]: 100%
CCOCc1nc2cccc(C(=O)O)c2n1Cc1ccc(-c2ccccc2-c2nnn[nH]2)cc1			0.44	
CCOc1nc2ccc(C(=O)O)cc2n1Cc1ccc(-c2ccccc2-c2nn[nH]n2)cc1			0.93	Inhibition (Rattus norvegicus [6]): 50%; Inhibition (Rattus norvegicus [7]): 34%; IC50 (Oryctolagus cuniculus): 0.0019 µM
CCCSc1nc2cccc(C(=O)O)c2n1Cc1ccc(-c2ccccc2-c2nnn[nH]2)cc1			0.12	
COC(=O)c1cccc2nc(OCC(F)(F)F)n(Cc3ccc(-c4ccccc4-c4nn[nH]n4)cc3)c12	36	9		
CC(C)c1nc2cccc(C(=O)O)c2n1Cc1ccc(-c2ccccc2-c2nnn[nH]2)cc1			0.082	
CCNc1nc2cccc(C(=O)O)c2n1Cc1ccc(-c2ccccc2-c2nnn[nH]2)cc1			0.062	
O=C(O)c1cccc2nc(N3CCOCC3)n(Cc3ccc(-c4ccccc4-c4nnn[nH]4)cc3)c12			> 1	
CC[S+]([O-])c1nc2cccc(C(=O)OC)c2n1Cc1ccc(-c2ccccc2-c2nn[nH]n2)cc1 (centres undefined)			> 1	
CCC(C)c1nc2cccc(C(=O)O)c2n1Cc1ccc(-c2ccccc2-c2nn[nH]n2)cc1 (centres undefined)	6	0		inhibition [2]: 18%; inhibition [3]: 15%
CCOc1nc2cccc(C(=O)O)c2n1Cc1ccc(-c2ccccc2C(=O)O)cc1	26	44	0.19	inhibition [2]: 49%; inhibition [3]: 37%
CNc1nc2cccc(C(=O)O)c2n1Cc1ccc(-c2ccccc2-c2nnn[nH]2)cc1			0.17	
CSCCc1nc2cccc(C(=O)O)c2n1Cc1ccc(-c2ccccc2-c2nn[nH]n2)cc1	10	10	0.62	

Structure (SMILES)	inhibition [1] [%]	inhibition [4] [%]	IC50 [5] [µM]	other results
Cc1nc2cccc(C(=O)O)c2n1Cc1ccc(-c2ccccc2-c2nnn[nH]2)cc1			0.19	
CCSCc1nc2cccc(C(=O)O)c2n1Cc1ccc(-c2ccccc2-c2nnn[nH]2)cc1			0.3	
CCCOc1nc2cccc(C(=O)O)c2n1Cc1ccc(-c2ccccc2-c2nnn[nH]2)cc1			0.19	
CCSc1nc2cccc(C(=O)O)c2n1Cc1ccc(-c2ccccc2-c2nnn[nH]2)cc1			0.17	
CCCCc1nc2cccc(C(=O)O)c2n1Cc1ccc(-c2ccccc2-c2nn[nH]n2)cc1	49	53		Inhibition (Rattus norvegicus [8]): 76%; inhibition [3]: 80%
CC(C)c1nc2cccc(C(=O)O)c2n1Cc1ccc(-c2ccccc2-c2nn[nH]n2)cc1				inhibition [2]: 38%; inhibition [3]: 61%
CCOc1nc2cccc(C(=O)OC)c2n1Cc1ccc(-c2ccccc2-c2nnn[nH]2)cc1			0.066	
O=C(O)c1cccc2nc(N3CCCCC3)n(Cc3ccc(-c4ccccc4-c4nnn[nH]4)cc3)c12			> 1	
CCCCc1nc2cccc(C(=O)O)c2n1Cc1ccc(-c2ccccc2-c2nnn[nH]2)cc1			0.55	
CCOc1nc2c(C(=O)O)cccc2n1Cc1ccc(-c2ccccc2-c2nn[nH]n2)cc1				Inhibition (Rattus norvegicus [6]): 22%; Inhibition (Rattus norvegicus [7]): 5%; IC50 (Oryctolagus cuniculus): 0.131 µM
CCCOc1nc2cccc(C(=O)O)c2n1Cc1ccc(-c2ccccc2-c2nn[nH]n2)cc1	87	83		inhibition [2]: 100%; inhibition [3]: 100%
COc1nc2cccc(C(=O)O)c2n1Cc1ccc(-c2ccccc2-c2nn[nH]n2)cc1	97	80		
CCCCNc1nc2cccc(C(=O)O)c2n1Cc1ccc(-c2ccccc2-c2nnn[nH]2)cc1			0.65	
CCCOc1nc2cccc(C(=O)OCC)c2n1Cc1ccc(-c2ccccc2-c2nnn[nH]2)cc1			1	
CC(C)Cc1nc2cccc(C(=O)O)c2n1Cc1ccc(-c2ccccc2-c2nnn[nH]2)cc1			3.2	
CCOCc1nc2cccc(C(=O)O)c2n1Cc1ccc(-c2ccccc2-c2nn[nH]n2)cc1	63	29		
CCCCc1nc(Cl)c(CO)n1Cc1ccc(-c2ccccc2-c2nnn[nH]2)cc1	21	34		inhibition [2]: 74%; inhibition [3]: 62%
CCc1nc2cccc(C(=O)O)c2n1Cc1ccc(-c2ccccc2-c2nnn[nH]2)cc1			0.046	
CCSc1nc2cccc(C(=O)O)c2n1Cc1ccc(-c2ccccc2-c2nn[nH]n2)cc1	87	90		inhibition [2]: 97%; inhibition [3]: 99%
CCSCc1nc2cccc(C(=O)O)c2n1Cc1ccc(-c2ccccc2-c2nn[nH]n2)cc1	68	57		
